23 compounds from ChEMBL document CHEMBL1641460, “Potent and selective thiophene urea-templated inhibitors of S6K” (Bioorg Med Chem Lett, 2011) can be followed below.

Values after ≈ are worked out from the molar mass of the structure shown.

Data set [1] has as its target T1, Ribosomal protein S6 kinase beta-1 (Homo sapiens, UniProt P23443). The data set is described as follows: Inhibition of S6K1.
The target of data set [2] is Voltage-gated inwardly rectifying potassium channel KCNH2 (Homo sapiens, UniProt Q12809). The data set can be described thus: Displacement of labeled dofetilide from human ERG.
Sequence of Voltage-gated inwardly rectifying potassium channel KCNH2 (Q12809 whole entry): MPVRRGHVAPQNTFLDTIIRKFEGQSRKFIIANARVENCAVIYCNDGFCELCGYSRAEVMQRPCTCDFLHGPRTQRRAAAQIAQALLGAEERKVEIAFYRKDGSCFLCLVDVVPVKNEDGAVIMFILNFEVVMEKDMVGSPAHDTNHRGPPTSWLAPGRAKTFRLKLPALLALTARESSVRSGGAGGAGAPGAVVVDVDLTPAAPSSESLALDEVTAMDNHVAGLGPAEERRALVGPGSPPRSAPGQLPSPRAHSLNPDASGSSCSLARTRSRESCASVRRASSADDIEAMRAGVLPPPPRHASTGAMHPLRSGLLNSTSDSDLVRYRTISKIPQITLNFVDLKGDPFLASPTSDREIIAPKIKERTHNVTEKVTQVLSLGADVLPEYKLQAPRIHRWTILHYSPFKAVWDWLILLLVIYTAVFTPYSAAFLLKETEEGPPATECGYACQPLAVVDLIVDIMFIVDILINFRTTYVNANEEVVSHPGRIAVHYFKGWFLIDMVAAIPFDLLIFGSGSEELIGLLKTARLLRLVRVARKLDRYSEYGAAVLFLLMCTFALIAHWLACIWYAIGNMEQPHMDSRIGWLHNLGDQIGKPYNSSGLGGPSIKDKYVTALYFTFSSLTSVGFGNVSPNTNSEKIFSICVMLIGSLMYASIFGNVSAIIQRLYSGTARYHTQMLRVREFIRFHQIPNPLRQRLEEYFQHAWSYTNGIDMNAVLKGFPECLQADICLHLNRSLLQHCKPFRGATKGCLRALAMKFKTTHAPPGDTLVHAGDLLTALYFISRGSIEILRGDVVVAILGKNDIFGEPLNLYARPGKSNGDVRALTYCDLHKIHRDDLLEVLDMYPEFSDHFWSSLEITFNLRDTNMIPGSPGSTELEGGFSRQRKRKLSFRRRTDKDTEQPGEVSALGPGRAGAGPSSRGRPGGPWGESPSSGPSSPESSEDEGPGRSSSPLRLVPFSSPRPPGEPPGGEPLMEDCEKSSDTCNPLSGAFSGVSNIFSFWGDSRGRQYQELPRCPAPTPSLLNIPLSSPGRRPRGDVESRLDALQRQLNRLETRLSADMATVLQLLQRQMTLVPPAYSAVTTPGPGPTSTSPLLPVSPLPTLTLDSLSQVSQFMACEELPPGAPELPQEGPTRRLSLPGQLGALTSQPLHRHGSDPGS
The nature of data set [3]: Half life in human liver microsomes at 1 uM by LC/MS/MS analysis. The data set is classed as ADME, Microsome. Put shortly:
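Test compound incubated with human liver microsomes to measure Phase I metabolic stability. Remaining compound quantified by LC/MS/MS, and stability reported as half-life (T1/2) in minutes.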
A general note: Liver microsomes are vesicles of endoplasmic reticulum, rich in cytochrome P450 enzymes.

The target of the next data set is CYP2D6 (Homo sapiens, UniProt P10635). The data set is described as follows: Inhibition of CYP2D6 at 3 uM by LC/MS/MS analysis. Format: ADME.
Sequence of CYP2D6 (P10635 whole entry): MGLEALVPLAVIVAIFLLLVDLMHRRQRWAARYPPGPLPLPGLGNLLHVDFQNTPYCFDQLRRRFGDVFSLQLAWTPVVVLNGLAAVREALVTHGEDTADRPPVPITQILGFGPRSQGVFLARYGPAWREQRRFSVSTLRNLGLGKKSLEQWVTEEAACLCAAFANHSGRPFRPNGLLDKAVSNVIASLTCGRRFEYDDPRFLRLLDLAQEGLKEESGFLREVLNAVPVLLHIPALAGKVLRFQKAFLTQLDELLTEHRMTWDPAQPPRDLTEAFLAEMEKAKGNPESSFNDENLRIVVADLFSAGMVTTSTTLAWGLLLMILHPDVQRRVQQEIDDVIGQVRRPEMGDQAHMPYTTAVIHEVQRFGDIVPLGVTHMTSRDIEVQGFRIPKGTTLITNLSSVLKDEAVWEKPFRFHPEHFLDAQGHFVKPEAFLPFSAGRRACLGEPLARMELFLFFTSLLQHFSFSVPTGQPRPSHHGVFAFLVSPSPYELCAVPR
The target in another data set is CYP3A4 (Homo sapiens, UniProt P08684). The data set is described as follows: Inhibition of CYP3A4 at 3 uM by LC/MS/MS analysis. Format: ADME.
Sequence of CYP3A4 (P08684 whole entry): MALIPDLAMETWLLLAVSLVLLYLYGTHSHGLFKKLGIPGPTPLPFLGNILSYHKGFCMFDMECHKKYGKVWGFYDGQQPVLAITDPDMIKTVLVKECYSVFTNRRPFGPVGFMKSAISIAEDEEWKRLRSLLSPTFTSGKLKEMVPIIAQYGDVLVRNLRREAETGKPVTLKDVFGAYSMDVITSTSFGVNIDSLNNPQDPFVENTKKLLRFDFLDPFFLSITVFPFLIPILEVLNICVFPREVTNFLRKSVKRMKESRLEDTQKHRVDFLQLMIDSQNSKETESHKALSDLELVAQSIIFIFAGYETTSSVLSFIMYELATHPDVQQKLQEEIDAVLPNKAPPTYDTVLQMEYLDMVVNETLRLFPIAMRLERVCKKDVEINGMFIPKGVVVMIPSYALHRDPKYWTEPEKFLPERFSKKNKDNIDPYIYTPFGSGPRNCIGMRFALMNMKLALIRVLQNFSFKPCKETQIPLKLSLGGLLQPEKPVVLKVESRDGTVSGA
The target in the next data set is CYP2C9 (Homo sapiens, UniProt P11712). The data set can be described thus: Inhibition of CYP2C9 at 3 uM by LC/MS/MS analysis. The data set is classed as ADME.
Sequence of CYP2C9 (P11712 whole entry): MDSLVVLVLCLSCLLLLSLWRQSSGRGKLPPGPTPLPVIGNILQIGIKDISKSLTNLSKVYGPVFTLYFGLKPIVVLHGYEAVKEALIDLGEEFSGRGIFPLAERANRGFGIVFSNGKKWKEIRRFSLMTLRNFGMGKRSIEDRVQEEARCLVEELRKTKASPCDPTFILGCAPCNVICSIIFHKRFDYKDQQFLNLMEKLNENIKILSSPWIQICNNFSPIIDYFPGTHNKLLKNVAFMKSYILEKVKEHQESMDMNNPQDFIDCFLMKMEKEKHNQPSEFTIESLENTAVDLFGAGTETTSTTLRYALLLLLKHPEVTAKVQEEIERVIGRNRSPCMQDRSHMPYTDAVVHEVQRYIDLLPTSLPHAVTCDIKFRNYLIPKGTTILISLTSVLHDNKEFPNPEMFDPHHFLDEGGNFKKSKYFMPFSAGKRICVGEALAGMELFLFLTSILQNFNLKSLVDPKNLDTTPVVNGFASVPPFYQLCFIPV
Data set [4] in a line: Half life in human hepatocytes at 1 uM by LC/MS/MS analysis. Format: ADME, cell-based, Liver, Hepatocyte. Put shortly: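 Stability measured in intact human hepatocytes, with remaining parent compound quantified by LC/MS/MS. Result expressed as half-life (T1/2) in minutes.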
Data set [5] addresses T1, Ribosomal protein S6 kinase beta-1. The data set is described as follows: Inhibition of S6K1 in ribosomal protein S6 by whole cell assay.
Data set [6] in a line: Kinetic solubility of the compound in 50 mM phosphate buffer at pH 6.5. Format: physicochemical.
A further data set has as its target T2, CYP1A2 (Homo sapiens, UniProt P05177).
T2 sequence (P05177 whole entry): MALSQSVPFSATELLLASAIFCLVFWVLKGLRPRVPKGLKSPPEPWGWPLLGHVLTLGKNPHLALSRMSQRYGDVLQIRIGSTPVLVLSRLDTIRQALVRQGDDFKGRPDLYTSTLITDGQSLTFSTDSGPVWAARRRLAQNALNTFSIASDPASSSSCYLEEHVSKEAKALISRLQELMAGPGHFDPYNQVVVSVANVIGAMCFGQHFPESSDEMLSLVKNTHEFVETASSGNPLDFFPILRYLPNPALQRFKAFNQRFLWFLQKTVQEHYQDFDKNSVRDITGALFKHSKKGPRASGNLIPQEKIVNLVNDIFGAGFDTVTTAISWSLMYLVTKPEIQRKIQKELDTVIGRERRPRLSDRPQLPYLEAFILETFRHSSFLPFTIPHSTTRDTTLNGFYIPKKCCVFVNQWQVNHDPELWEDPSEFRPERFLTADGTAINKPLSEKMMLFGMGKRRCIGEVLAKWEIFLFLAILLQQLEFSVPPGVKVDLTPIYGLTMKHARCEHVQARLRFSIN
The data set can be described thus: Inhibition of CYP1A2 at 3 uM by LC/MS/MS analysis. Format: ADME.

T1 sequence (P23443 whole entry): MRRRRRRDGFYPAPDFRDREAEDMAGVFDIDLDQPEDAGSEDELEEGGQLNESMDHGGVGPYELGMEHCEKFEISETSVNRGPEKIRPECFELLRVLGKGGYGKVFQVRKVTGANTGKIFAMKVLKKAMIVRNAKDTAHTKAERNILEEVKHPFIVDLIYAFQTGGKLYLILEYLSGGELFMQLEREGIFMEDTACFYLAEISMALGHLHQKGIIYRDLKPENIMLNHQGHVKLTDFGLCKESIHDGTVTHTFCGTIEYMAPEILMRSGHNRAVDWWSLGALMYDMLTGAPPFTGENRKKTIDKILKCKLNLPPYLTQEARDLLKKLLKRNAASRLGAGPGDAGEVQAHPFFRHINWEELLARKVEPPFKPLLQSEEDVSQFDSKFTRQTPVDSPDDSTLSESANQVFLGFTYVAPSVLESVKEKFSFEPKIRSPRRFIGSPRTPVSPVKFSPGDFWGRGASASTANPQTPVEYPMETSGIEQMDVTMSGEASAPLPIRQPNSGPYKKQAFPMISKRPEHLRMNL

The term IC50 denotes the midpoint of a concentration-inhibition curve. The low end stands for greater potency, the high end for weaker potency. In the case of `Cc1c(O)cccc1NC(=O)Nc1sc(C(C)(C)C)cc1C(=O)N1CCS(=O)(=O)CC1`, the IC50 in data set [1] came out at 4000 nM.
In [1], `CC(C)(C)c1cc(C(=O)N2CCS(=O)(=O)CC2)c(NC(=O)Nc2ccc3[nH]ncc3c2)s1` showed an IC50 of 34 nM.
In [1], `CN(C)CCNC(=O)c1cc(-c2ccccc2)sc1NC(=O)Nc1ccc2[nH]ncc2c1` gave an IC50 of 1900 nM.
In data set [1], `CCc1cc(C(=O)NCCN(C)C)c(NC(=O)Nc2ccc3[nH]ncc3c2)s1` displayed an IC50 of 62 nM.
Same read-out and setting: with `C[C@H](O)c1cc(C(=O)NCCN(C)C)c(NC(=O)Nc2ccc3[nH]ncc3c2)s1` the figure was 379 nM.
With `CC(C)(C)c1cc(C(=O)N2CCS(=O)(=O)CC2)c(NC(=O)Nc2ccc3oc4cccnc4c3c2)s1`, the IC50 in data set [1] was over 20000 nM.
As usually defined, the half-life is how long it takes for the measured level to halve. Higher therefore signals slow loss. A word on the inhibition: it is the relative decrease from the control value, in per cent. Usually solubility (kinetic) stands for solubility judged after dilution from a stock solution rather than from solid. On to `CC(C)(C)c1cc(C(=O)NC2CC2)c(NC(=O)Nc2ccc3[nH]ncc3c2)s1`, for which the “inhibition (INH)” value in [2] is given as 0%. Further, the half-life at 1 µM in data set [3] was over 2 h; in data set [4], 2.3 h. The inhibition at 3 µM at CYP2D6 turned out to be 12%; at CYP3A4, 11%; against CYP2C9, 11%; against CYP1A2, 40%. The IC50 in [1] is 10 nM; in [5], 685 nM. In data set [6], this compound gave a solubility (kinetic) of 10 µg/mL (≈ 25.2 µM).
For the compound `CC(C)c1cc(C(=O)NCCN(C)C)c(NC(=O)Nc2ccc3[nH]ncc3c2)s1`, in data set [1], half-maximal inhibition (IC50) was put at 29 nM.
`CC(C)(C)c1ccc(NC(=O)Nc2ccc3[nH]ncc3c2)s1`: the “inhibition (INH)” value in data set [2] was determined as 0%. Besides, the half-life at 1 µM in data set [3] is 0.917 h. In addition, the inhibition at 3 µM at CYP2D6 stood at 20%; on CYP3A4, 4%; against CYP2C9, 52%; at CYP1A2 it was 36%. In data set [1], this compound had an IC50 of 19 nM. Also, the solubility (kinetic) in data set [6] turned out to be 7 µg/mL (≈ 22.3 µM).
In turn, `CC(C)(C)c1cc(C(=O)N2CCS(=O)(=O)CC2)c(NC(=O)Nc2ccc(Oc3cccnc3)cc2)s1` yielded a concentration for half-maximal inhibition (IC50) in data set [1] of 9000 nM.
As for `COc1ccccc1Oc1ccc(NC(=O)Nc2sc(C(C)(C)C)cc2C(=O)N2CCS(=O)(=O)CC2)cc1`, the IC50 in [1] was over 20000 nM.
In data set [1], `Cc1cc(C(=O)NCCN(C)C)c(NC(=O)Nc2ccc3[nH]ncc3c2)s1` yielded an IC50 of 223 nM.
On the same count and under the same terms, for `CC(C)(C)c1cc(C(=O)NCc2ccccc2F)c(NC(=O)Nc2ccc3[nH]ncc3c2)s1` the value was 191 nM; for `CC(C)(C)c1cc(C(=O)N2CCOCC2)c(NC(=O)Nc2ccc3[nH]ncc3c2)s1`, 207 nM.
For `CC(C)(C)c1cc(C(=O)NCCO)c(NC(=O)Nc2ccc3[nH]ncc3c2)s1`, the “inhibition (INH)” value in data set [2] stood at 0%. In addition, the figures for the half-life at 1 µM in data set [3] and in data set [4] were over 2 h and 4.38 h, respectively. Also, the inhibition at 3 µM at CYP2D6 was 9%; at CYP3A4 it was 0%; on CYP2C9, 30%; on CYP1A2, 52%. In addition, in data set [1], the IC50 was found to be 19 nM. In data set [6], this compound came in with a kinetic solubility of 41 µg/mL (≈ 102 µM).
Consider `CC(C)(C)c1cc(C(=O)N2CCS(=O)(=O)CC2)c(NC(=O)Nc2ccc(Oc3ccccc3F)cc2)s1`, for which the IC50 in data set [1] is over 20000 nM.
The same measure, in the same setting: for `C[C@@H](O)c1cc(C(=O)NCCN(C)C)c(NC(=O)Nc2ccc3[nH]ncc3c2)s1` the value was 196 nM; for `CN(C)CCNC(=O)c1cc(C2CC2)sc1NC(=O)Nc1ccc2[nH]ncc2c1`, 70 nM.
On to `CC(C)(C)c1cc(C(=O)NCc2ccccc2)c(NC(=O)Nc2ccc3[nH]ncc3c2)s1`, for which the IC50 in data set [1] is 201 nM.
On the same count and under the same terms, with `CC(C)(C)c1cc(C(=O)N2CCS(=O)(=O)CC2)c(NC(=O)Nc2ccc(Oc3ccncc3)cc2)s1` the figure was over 20000 nM.
As for `COCCNC(=O)c1cc(C(C)(C)C)sc1NC(=O)Nc1ccc2[nH]ncc2c1`, the “inhibition (INH)” value in data set [2] came out at 0%. The results for the half-life at 1 µM in [3] and in [4] were over 2 h and 6.12 h, respectively. The inhibition at 3 µM on CYP2D6 amounted to 0%; at CYP3A4, 2%; at CYP2C9, 14%; against CYP1A2 it was 45%. In [1], this compound yielded an IC50 of 7 nM. For the same compound, in data set [6], the kinetic solubility was found to be 10 µg/mL (≈ 24.1 µM).
Take `CC(C)(C)c1cc(C(=O)N2CCS(=O)(=O)CC2)c(NC(=O)Nc2ccc(Oc3ccccc3)cc2)s1`: the IC50 in [1] was over 20000 nM.
Turning to `CN(C)CCNC(=O)c1cc(C(C)(C)C)sc1NC(=O)Nc1ccc2[nH]ncc2c1`, in data set [2], the “inhibition (INH)” value is on record as 28%. Further, the results for the half-life at 1 µM in data set [3] and in data set [4] were 0.633 h and 2.08 h, respectively. Besides, the inhibition at 3 µM stood at 7% against CYP2D6, 0% at CYP3A4, 0% on CYP2C9 and 18% against CYP1A2. The IC50 was 15 nM in data set [1] and 521 nM in data set [5]. For the same compound, the solubility (kinetic) in data set [6] was 171 µg/mL (≈ 399 µM).
